The source of these data is the RNAGym collection of RNA variant scans (doi:10.1101/gad.245936.114).

Sequences and labels used below:
B1: tRNA (parent)
chain: CUCUCGGUAGCCAAGUUGGUUUAAGGCGCAAGACUUUAAUUUAUCACUACGAAAUCUUGAGAUCGGGCGUUCGACUCGCCCCCGGGAGAUUUUUUCCUCGAGCAA

Variants at the floor of the assay were thinned out.

The data set covers variants of B1. In words: nonsense suppression (GFP-seq) (ratio to wild type); higher = more function; SUP4oc tRNA, yeast GFP reporter sort-seq. In a few lines:
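Yeast were grown in raffinose/galactose medium with 80 mg/L adenine, each strain bearing a genome-integrated ochre-suppressor tRNA variant from a ~3% random-mutation library, a galactose-driven GFP ochre reporter, and RFP. After sorting into GFP/RFP bins, every bin was sequenced on an Illumina platform at phred ≥30. The GFPSEQ value, a measure of nonsense suppression, is the weighted bin median GFP/RFP relative to the unmutated parent tRNA, using each variant's estimated cell share per bin as the weight. Only variants with ≥100 reads and ≥30 cells were included.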
Regarding CUCUCGGUAGCCAAGUUGGUUUAAGGCGCAAGACUUUAAUUUAUCACUACGAAAUCUUGAGAUGGGGCGUUUGACUCGCCCCCGGGAGAUUUUUUCCUCGAGCAA, the nonsense suppression was no more than 0.026.

With CUCUCGGUAGCCAAGUUGGUUUAAGGCGCAAGACUUUAAUUUAUCACUACGAAAUCUUGAGACCGGGCGUUCGACUCGCCUCCGGGAGAUUUUUUCCUCGAGCAA, the nonsense suppression amounted to 0.142. Take CUCUCGGUAGCCAAGUUGGUUUAAGGCGCAAGACUUUAAUUUAUCACUACGAAAUCUUGAGAGCGGGCGUUUGACUCGCCCCCGGGAGAUUUUUUCCUCGAGCAA: the nonsense suppression came out at 0.0334. Next, CUCUCGGUAGCCAAGUUGGUUUAAGGCGCAAGACUUUAAUUUAUCACUACGAAAUCUUGAGAGCGGGCGUUCGACUCGCCCCCGAGAGAUUUUUUCCUCGAGCAA: 0.787. Take CUCUCGGUAGCCAAGUUGGUUUAAGGCGCAAGACUUUAAUUUAUCACUACGAAAUCUUGAGAGCGGGCGUUCGACUCGCCCCCGGGAGAUUUUUUCCUCGAGCAA: the nonsense suppression was 1.14. Regarding CUCUCGGUAGCCAAGUUGGUUUAAGGCGCAAGACUUUAAUUUAUCACUACGAAAUCUUGAGAGCGGGCGUUCGACUCGCCCCCCGGAGAUUUUUUCCUCGAGCAA, the nonsense suppression was determined as 0.0283. On to CUCUCGGUAGCCAAGUUGGUUUAAGGCGCAAGACUUUAAUUUAUCACUACGAAAUCUUGAGACCGGGCGUUCAACUCGCCCCCGGGAGAUUUUUUCCUCGAGCAA, for which the nonsense suppression amounted to 0.11. As to CUCUCGGUAGCCAAGUUGGUUUAAGGCGCAAGACUUUAAUUUAUCACUACGAAAUCUUGAGACCGGGCGUUCGACUCUCCCCCGGGAGAUUUUUUCCUCGAGCAA, the nonsense suppression is 0.0499. Consider CUCUCGGUAGCCAAGUUGGUUUAAGGCGCAAGACUUUAAUUUAUCACUACGAAAUCUUGAGAGCGGGCGUUCGACUCGCCCCCGGGAGGUUUUUUCCUCGAGCAA, for which the nonsense suppression was 0.0674. Next, CUCUCGGUAGCCAAGUUGGUUUAAGGCGCAAGACUUUAAUUUAUCACUACGAAAUCUUGAGAGCGGGCGUUCGACUCUCCCCCGGGAGAUUUUUUCCUCGAGCAA: 0.0445. Next, CUCUCGGUAGCCAAGUUGGUUUAAGGCGCAAGACUUUAAUUUAUCACUACGAAAUCUUGAGAGCGGGCGUUCGACUCACCCCCGGGAGAUUUUUUCCUCGAGCAA: 0.0891; CUCUCGGUAGCCAAGUUGGUUUAAGGCGCAAGACUUUAAUUUAUCACUACGAAAUCUUGAGAGCGGGCGUCCGACUCGCCCCCGGGAGAUUUUUUCCUCGAGCAA: 0.028; CUCUCGGUAGCCAAGUUGGUUUAAGGCGCAAGACUUUAAUUUAUCACUACGAAAUCUUGAGAGCGGGCGUUCGACUCGCCCCCGGGUGAUUUUUUCCUCGAGCAA: 0.0518.

Consider CUCUCGGUAGCCAAGUUGGUUUAAGGCGCAAGACUUUAAUUUAUCACUACGAAAUCUUGAGACCGGGCGUUCGAUUCGCCCCCGGGAGAUUUUUUCCUCGAGCAA, for which the nonsense suppression turned out to be 1.1. Turning to CUCUCGGUAGCCAAGUUGGUUUAAGGCGCAAGACUUUAAUUUAUCACUACGAAAUCUUGAGAUGGGGCGUUCGACUCGACCCCGGGAGAUUUUUUCCUCGAGCAA, the nonsense suppression was no more than 0.026.

With CUCUCGGUAGCCAAGUUGGUUUAAGGCGCAAGACUUUAAUUUAUCACUACGAAAUCUUGAGACCGGGCGUUCGACCCGCCCCCGGGAGAUUUUUUCCUCGAGCAA, the nonsense suppression stood at 0.693. For CUCUCGGUAGCCAAGUUGGUUUAAGGCGCAAGACUUUAAUUUAUCACUACGAAAUCUUGAGAGCGGGCGCUCGAUUCGCCCCCGGGAGAUUUUUUCCUCGAGCAA, the nonsense suppression was 0.099.

Consider CUCUCGGUAGCCAAGUUGGUUUAAGGCGCAAGACUUUAAUUUAUCACUACGAAAUCUUGAGAGCGUGCGUUCGACUCGCCCCCAGGAGAUUUUUUCCUCGAGCAA, for which the nonsense suppression was no more than 0.026. In the case of CUCUCGGUAGCCAAGUUGGUUUAAGGCGCAAGACUUUAAUUUAUCACUACGAAAUCUUGAGAGCGGGCGUUCGACUCGCCCUCGGGAGAUUUUUUCCUCGAGCAA, the nonsense suppression amounted to 0.0882. CUCUCGGUAGCCAAGUUGGUUUAAGGCGCAAGACUUUAAUUUAUCACUACGAAAUCUUGAGAGCGGGCGUUCGACUCGCUCCCGGGAGAUUUUUUCCUCGAGCAA: the nonsense suppression is no more than 0.026. Next, CUCUCGGUAGCCAAGUUGGUUUAAGGCGCAAGACUUUAAUUUAUCACUACGAAAUCUUGAGACCGGGCGUUCGACUCGCCCCCGAGAGAUUUUUUCCUCGAGCAA: 1.06; CUCUCGGUAGCCAAGUUGGUUUAAGGCGCAAGACUUUAAUUUAUCACUACGAAAUCUUGAGAGCGGGCGUUCAACUCGCCCCCGGGAGAUUUUUUCCUCGAGCAA: 0.189. CUCUCGGUAGCCAAGUUGGUUUAAGGCGCAAGACUUUAAUUUAUCACUACGAAAUCUUGAGAGCGGGCAUUCGACUCGCCCCCGGGAGAUUUUUUCCUCGAGCAA: the nonsense suppression is 0.116.

For the variant CUCUCGGUAGCCAAGUUGGUUUAAGGCGCAAGACUUUAAUUUAUCACUACGAAAUCUUGAGACCGGGCGUUCGACUCGCCCUCGGGAGAUUUUUUCCUCGAGCAA, the nonsense suppression amounted to 0.449. The value for CUCUCGGUAGCCAAGUUGGUUUAAGGCGCAAGACUUUAAUUUAUCACUACGAAAUCUUGAGAGCGGACGUUCGACUCGCCCCCGGGAGAUUUUUUCCUCGAGCAA was 0.0444; that for CUCUCGGUAGCCAAGUUGGUUUAAGGCGCAAGACUUUAAUUUAUCACUACGAAAUCUUGAGAGCGGGCGUUCGACCCGCCCCCGGGAGAUUUUUUCCUCGAGCAA was 0.0764. With CUCUCGGUAGCCAAGUUGGUUUAAGGCGCAAGACUUUAAUUUAUCACUACGAAAUCUUGAGAGCGGGCGUUCGACACGCCCCCGGGAGAUUUUUUCCUCGAGCAA, the nonsense suppression is 0.433.
